According to ChEMBL document CHEMBL3286272, “Synthesis, biological, and biophysical studies of DAG-indololactones designed as selective activators of RasGRP” (Bioorg Med Chem, 2014):
Active and inactive are the calls of the source.

Tests used:
Assay type in all cases: cell-based
[1] = biological target: Protein kinase C delta type (Homo sapiens) (UniProt Q05655); test: Binding affinity to recombinant human GFP-tagged PKC-delta expressed in human LNCAP cells assessed as induction of protein translocation from plasma membrane to internal membrane at 1000 nM after 2 to 10 mins by confocal microscopic analysis
How it was run: (§1)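 Human GFP-PKCδ or GFP-RasGRP3 is expressed transiently in LNCaP cells, which were plated at 80,000 cells/ml, transfected after 48 h and imaged live 24 h after transfection. Cells are treated with ligand ([…]) or PMA (1000 nM). Confocal images (488 nm excitation, 500–530 nm emission) are taken every 30 s for 30 min. Representative images, n = 3–6.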

[2] = biological target: T1, Ras guanyl-releasing protein 3 (Homo sapiens) (UniProt Q8IV61); test: Binding affinity to recombinant human GFP-tagged RasGRP3 expressed in human LNCAP cells assessed as induction of protein translocation from plasma membrane to internal membrane at 1000 nM after 2 to 10 mins by confocal microscopic analysis; how it was run: as §1
T1 sequence (whole entry): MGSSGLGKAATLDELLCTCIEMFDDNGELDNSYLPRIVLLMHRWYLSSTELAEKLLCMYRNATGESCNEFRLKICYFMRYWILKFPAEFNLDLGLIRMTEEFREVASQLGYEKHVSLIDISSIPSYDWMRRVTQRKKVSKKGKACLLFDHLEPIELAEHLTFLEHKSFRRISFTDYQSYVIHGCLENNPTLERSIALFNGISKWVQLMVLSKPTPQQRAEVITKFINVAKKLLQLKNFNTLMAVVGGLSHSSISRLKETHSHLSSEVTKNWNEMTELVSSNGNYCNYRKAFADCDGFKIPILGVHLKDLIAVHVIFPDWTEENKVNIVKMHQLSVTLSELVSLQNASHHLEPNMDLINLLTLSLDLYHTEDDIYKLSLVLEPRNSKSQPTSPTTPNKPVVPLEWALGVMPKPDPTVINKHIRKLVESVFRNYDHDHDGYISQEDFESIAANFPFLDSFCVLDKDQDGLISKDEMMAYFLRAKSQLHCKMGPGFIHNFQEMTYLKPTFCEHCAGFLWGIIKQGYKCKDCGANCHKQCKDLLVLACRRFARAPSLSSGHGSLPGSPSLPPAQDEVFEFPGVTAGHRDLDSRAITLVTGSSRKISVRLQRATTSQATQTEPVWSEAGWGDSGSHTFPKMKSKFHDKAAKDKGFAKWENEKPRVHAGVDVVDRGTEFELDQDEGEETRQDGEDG

[3] = biological target: Protein kinase C delta type (Homo sapiens) (UniProt Q05655); test: Activation of PKC-delta in HEK293 cells assessed as protein phosphorylation at S299 at 0.1 to 30 uM after 30 mins by Western blot analysis
[4] = biological target: Protein kinase C delta type (Homo sapiens) (UniProt Q05655); test: Activation of PKC-delta in HEK293 cells overexpressing RasGRP3 assessed as protein phosphorylation at S299 at 0.1 to 30 uM after 30 mins by Western blot analysis
[5] = biological target: T1, Ras guanyl-releasing protein 3 (Homo sapiens); test: Activation of RasGRP3 (unknown origin) overexpressed in HEK293 cells assessed as protein phosphorylation at T133 at 0.1 to 30 uM after 30 mins by Western blot analysis
[6] = biological target: T1, Ras guanyl-releasing protein 3 (Homo sapiens); test: Activation of RasGRP3 (unknown origin) overexpressed in HEK293 cells assessed as ERK1/2 phosphorylation at 0.1 to 30 uM after 30 mins by Western blot analysis

Measured: Activity

Protein kinase C delta type (Homo sapiens), sequence (Q05655 whole entry, looked up): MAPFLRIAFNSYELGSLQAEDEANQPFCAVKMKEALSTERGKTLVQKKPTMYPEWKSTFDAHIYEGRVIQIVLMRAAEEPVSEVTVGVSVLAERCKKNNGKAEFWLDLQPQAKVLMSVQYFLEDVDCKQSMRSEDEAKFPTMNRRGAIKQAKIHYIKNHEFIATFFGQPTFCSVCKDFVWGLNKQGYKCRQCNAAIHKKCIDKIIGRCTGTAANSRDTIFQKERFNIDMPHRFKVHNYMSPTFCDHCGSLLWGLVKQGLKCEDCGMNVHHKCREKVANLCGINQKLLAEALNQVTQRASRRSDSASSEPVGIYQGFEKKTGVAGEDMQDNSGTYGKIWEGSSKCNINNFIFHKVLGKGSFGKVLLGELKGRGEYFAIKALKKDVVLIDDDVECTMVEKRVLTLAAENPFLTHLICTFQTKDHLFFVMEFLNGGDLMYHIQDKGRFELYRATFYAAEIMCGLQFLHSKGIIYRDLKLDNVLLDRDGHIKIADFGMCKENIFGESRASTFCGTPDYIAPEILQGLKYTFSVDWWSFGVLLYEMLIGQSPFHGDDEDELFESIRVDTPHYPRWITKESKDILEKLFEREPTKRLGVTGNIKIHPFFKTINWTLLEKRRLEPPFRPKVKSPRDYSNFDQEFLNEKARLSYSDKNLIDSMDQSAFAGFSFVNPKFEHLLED

CCCCCCCCCCCCCC(=O)O[C@@H]1[C@@H](C)[C@@]2(O)[C@@H](C=C(CO)C[C@]3(O)C(=O)C(C)=C[C@@H]23)[C@@H]2C(C)(C)[C@]12OC(C)=O
active: [1] | [2] | [3] | [4] | [5] | [6]

CCCC(=O)O[C@@H]1[C@@H](C)[C@@]2(O)[C@@H](C=C(CO)C[C@]3(O)C(=O)C(C)=C[C@@H]23)[C@@H]2C(C)(C)[C@]12OC(=O)CCC
active: [1] | [2]
